Source: ChEMBL document CHEMBL4138255, “Discovery of a Slow Tight Binding LPA1 Antagonist (ONO-0300302) for the Treatment of Benign Prostatic Hyperplasia” (ACS Med Chem Lett, 2017)
Activity calls are given as the source filed them. No cut-off for these calls is given here.

How the values were obtained:
[1] = target: Lysophosphatidic acid receptor 1 (Rattus norvegicus) (UniProt P61794); test: Antagonist activity at LPA1 in CD(SD)IGS rat urethra assessed as inhibition of LPA-induced urethra contraction at 1 uM pretreated for 30 mins followed by LPA addition; format: functional
How it was run: (§1)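 Isolated rat urethra. Contraction to 10 μM LPA was recorded as 100% control. Medium was exchanged, then 1 μM test compound was added for 30 min and contraction to 10 μM LPA recorded. Tissue was washed with compound-free medium three times every 10 min before each LPA re-challenge, two wash-out rounds. Expressed as % inhibition, mean ± SD, n = 3.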

[2] = target: Lysophosphatidic acid receptor 1 (Rattus norvegicus) (UniProt P61794); test: Antagonist activity at LPA1 in CD(SD)IGS rat urethra assessed as inhibition of LPA-induced urethra contraction at 1 uM pretreated for 30 mins prior to LPA addition followed by compound washout every 10 minutes for 2 times and subsequent LPA stimulation; format: functional; how it was run: as §1
[3] = target: T1, Lysophosphatidic acid receptor 1 (Homo sapiens, UniProt Q92633); test: Antagonist activity at recombinant human LPA1 expressed in CHO cells assessed as reduction in LPA-induced intracellular calcium level pretreated followed by LPA addition by Fura-2-AM dye based fluorescence assay; format: functional, cell-based
How it was run: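 LPA-induced Ca²⁺ mobilization in CHO cells stably expressing the LPA1 receptor, with 10 min incubation. IC50 was obtained by nonlinear regression of 4-point dose–response curves, with 95% confidence intervals.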

[4] = test system: Rattus norvegicus; test: Inhibition of LPA-induced increase of intraurethral pressure in po dosed rat measured after 1 hr; format: functional; conditions: for ED50: read-out: ID50 (the source's name)
How it was run: (§2)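 Conscious rats were given compound or vehicle (20% STPG) orally, 3 mg/kg. At 1, 3, 6, 9, 12, 18 or 24 h, LPA (300 μg/kg) was injected i.v. and intraurethral pressure was measured under short-term anesthesia. Inhibition was calculated versus vehicle. ID50 was determined from oral dose–response at 1 h.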

[5] = target: T1, Lysophosphatidic acid receptor 1; test: Binding affinity to recombinant human LPA1 expressed in CHO cell membranes measured after 4 hrs by scintillation counting method; conditions: for Bmax: tested as the 3H-labelled form
[6] = target: T1, Lysophosphatidic acid receptor 1; test: Binding affinity to recombinant human LPA1 expressed in CHO cell membranes measured after 0.5 hrs by scintillation counting method; conditions: for Bmax: tested as the 3H-labelled form
[7] = target: T1, Lysophosphatidic acid receptor 1; test: Binding affinity to recombinant human LPA1 expressed in CHO cell membranes measured after 2 hrs by scintillation counting method; conditions: for Bmax: tested as the 3H-labelled form
[8] = target: T1, Lysophosphatidic acid receptor 1; test: Binding affinity to recombinant human LPA1 expressed in CHO cell membranes measured after 1 hr by scintillation counting method; conditions: for Bmax: tested as the 3H-labelled form
[9] = test system: Rattus norvegicus; test: Inhibition of LPA-induced increase of intraurethral pressure in rat at 3 mg/kg, po measured after 6 hrs relative to control; format: functional; how it was run: as §2
[10] = Half life in rat microsomes in presence of NADPH; format: ADME, Microsome
[11] = Half life in human microsomes in presence of NADPH; format: ADME, Microsome
[12] = test system: Rattus norvegicus; test: Inhibition of LPA-induced increase of intraurethral pressure in rat at 3 mg/kg, po measured after 3 hrs relative to control; format: functional; how it was run: as §2
[13] = target: T1, Lysophosphatidic acid receptor 1; test: Binding affinity to recombinant human LPA1 expressed in CHO cell membranes measured after 2 hrs at room temperature by scintillation counting method
[14] = target: T1, Lysophosphatidic acid receptor 1; test: Binding affinity to recombinant human LPA1 expressed in CHO cell membranes measured after 2 hrs at 4 degC by scintillation counting method
[15] = target: T1, Lysophosphatidic acid receptor 1; test: Binding affinity to recombinant human LPA1 expressed in CHO cell membranes measured after 2 hrs at 37 degC by scintillation counting method
[16] = test system: Canis familiaris; test: Inhibition of LPA-induced increase of intraurethral pressure in dog at 1 to 3 mg/kg, po measured up to 24 hrs; format: functional, organism-based; conditions: Canis lupus familiaris
How it was run: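 Conscious dogs were dosed orally at 1 or 3 mg/kg. LPA (300 μg/kg i.v.) was injected at 0.5, 1, 2, 4, 6, 9, 12 and 24 h, and intraurethral pressure was measured in conscious animals. Response was expressed as % of each dog's predose (0 h) IUP.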

[17] = target: T1, Lysophosphatidic acid receptor 1; test: Antagonist activity at recombinant human LPA1 expressed in CHO cell […] pretreated for 24 hrs prior to Fura-2-AM dye addition for 1 hr followed by LPA stimulation measured after 3 mins by fluorescence assay; format: functional, cell-based
How it was run: (§3)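 Ca²⁺ mobilization in CHO cells stably expressing LPA1. Compound was added at cell seeding and incubated 24 h, and was held at the same concentration through Ca²⁺-indicator loading and LPA stimulation. In the wash-out variant, compound was removed before LPA stimulation. IC50 was obtained with 95% confidence intervals.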

[18] = target: T1, Lysophosphatidic acid receptor 1; test: Antagonist activity at recombinant human LPA1 expressed in CHO cell […] pretreated for 24 hrs prior to Fura-2-AM dye addition for 1 hr followed by compound washout and subsequent LPA stimulation measured after 3 mins by fluorescence assay; format: functional, cell-based; how it was run: as §3
[19] = test system: Rattus norvegicus; test: Inhibition of LPA-induced increase of intraurethral pressure in rat at 3 mg/kg, po measured at 18 hrs relative to control; format: functional; how it was run: as §2
[20] = test system: Canis familiaris; test: Inhibition of LPA-induced increase of intraurethral pressure in dog at 1 mg/kg, po measured after 24 hrs relative to control; format: functional; conditions: Canis lupus familiaris
[21] = Total clearance in rat at 1 mg/kg, iv; format: ADME, organism-based; conditions: in vivo
[22] = test system: Rattus norvegicus; test: Inhibition of LPA-induced increase of intraurethral pressure in rat at 3 mg/kg, po measured up to 12 hrs relative to control; format: functional; how it was run: as §2
[23] = test system: Rattus norvegicus; test: Inhibition of LPA-induced increase of intraurethral pressure in rat at 3 mg/kg, po measured after 1 hr relative to control; format: functional; how it was run: as §2
[24] = test system: Rattus norvegicus; test: Inhibition of LPA-induced increase of intraurethral pressure in po dosed rat measured after 6 hrs; format: functional; how it was run: as §2

T1 sequence (Q92633 whole entry): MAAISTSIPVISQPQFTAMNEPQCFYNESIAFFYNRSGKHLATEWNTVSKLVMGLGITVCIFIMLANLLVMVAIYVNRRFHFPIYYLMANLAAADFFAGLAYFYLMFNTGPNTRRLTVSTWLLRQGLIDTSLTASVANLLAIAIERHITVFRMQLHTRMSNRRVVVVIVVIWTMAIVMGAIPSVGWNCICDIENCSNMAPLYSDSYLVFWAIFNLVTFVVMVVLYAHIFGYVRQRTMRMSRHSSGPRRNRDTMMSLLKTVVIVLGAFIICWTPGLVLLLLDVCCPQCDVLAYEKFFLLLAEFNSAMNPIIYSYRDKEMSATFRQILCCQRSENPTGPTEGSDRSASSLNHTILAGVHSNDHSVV
Sequence of Lysophosphatidic acid receptor 1 (Rattus norvegicus) (P61794 whole entry): as the sequence (Q92633 whole entry) above, with I4A, I8S, P22Q, H40Y, I61V, E193D, N194H, I269V, S331N, T335N counted along it

COc1cc([C@@H](O)[C@@H](CCCc2ccccc2)Cc2ccc(CC(=O)O)cc2)cc(OC)c1C
inhibition [1]: Active | inhibition [2]: Active | IC50 [3]: 61 nM | inhibition [4]: Dose-dependent effect | ED50 [4]: 0.97 mg/kg

COc1cc([C@@H](O)[C@@H](CCCc2ccccc2)Cn2ccc(CCC(=O)O)n2)cc(OC)c1C
IC50 [3]: 40 nM

COc1cc(C(=O)N(CCCc2ccccc2)Cc2ccc(CC(=O)O)cc2)cc(OC)c1C
inhibition [1]: Active | Bmax [5]: 2740 cpm | inhibition [2]: inactive | Bmax [6]: 3420 cpm | Bmax [7]: 2450 cpm | Bmax [8]: 3560 cpm

COc1cc([C@@H](O)[C@@H](CCCc2ccccc2)Cn2ccc(CCC(=O)O)c2)cc(OC)c1C
IC50 [3]: 22 nM

[3H]C(CN(Cc1ccc(CC(=O)O)cc1)C(=O)c1cc(OC)c(C)c(OC)c1)C([3H])c1ccccc1 (stereo not given)
Kd [5]: 10.2 nM | Kd [6]: 8.12 nM | Kd [7]: 5.96 nM | Kd [8]: 6.54 nM

COc1cc([C@@H](O)[C@@H](CCCc2ccccc2)Cn2ccc(C(=O)O)c2)cc(OC)c1C
IC50 [3]: 120 nM

COc1cc([C@@H](O)[C@@H](CCCc2ccccc2)Cn2cc(CCC(=O)O)cn2)cc(OC)c1C
IC50 [3]: 34 nM

COc1cc([C@@H](O)[C@@H](CCCc2ccccc2)Cn2ccc(CC(=O)O)n2)cc(OC)c1C
IC50 [3]: 32 nM

COc1cc([C@@H](O)[C@@H](CCCc2ccccc2)Cn2cnc(CC(=O)O)c2)cc(OC)c1C
IC50 [3]: 180 nM

COc1cc([C@@H](O)[C@@H](CCCc2cccs2)Cn2ccc(CC(=O)O)c2)cc(OC)c1C
inhibition [9]: inactive | half-life [10]: < 0.25 h | half-life [11]: 1.37 h | IC50 [3]: 29 nM | inhibition in vivo at 3 mg/kg [12]: 70%

COc1cc(C(=O)N(C/C=C/c2ccccc2)Cc2ccc(CC(=O)O)cc2)cc(OC)c1C
half-life [10]: > 3.33 h | half-life [11]: 2.72 h | IC50 [3]: > 1000 nM

[3H]C(C(=O)O)C([3H])c1ccn(C[C@H](CC2Cc3ccccc3C2)[C@H](O)c2cc(OC)c(C)c(OC)c2)c1 (stereo not given in full)
Kd [13]: 0.74 nM | Kd [5]: 0.49 nM | Kd [6]: 2.34 nM | Kd [14]: 22.5 nM | Kd [15]: 0.34 nM | Kd [7]: 0.74 nM | Kd [8]: 1.26 nM

COc1cc([C@@H](O)[C@@H](CCCc2ccsc2)Cn2ccc(CCC(=O)O)c2)cc(OC)c1C
inhibition [9]: inactive | half-life [10]: < 0.25 h | half-life [11]: 1.1 h | IC50 [3]: 38 nM | inhibition in vivo at 3 mg/kg [12]: 70%

COc1cc([C@@H](O)[C@@H](CCCc2ccccc2)Cn2nc(C)c(CC(=O)O)c2C)cc(OC)c1C
IC50 [3]: 520 nM

COc1cc(C(=O)C(CCCc2ccccc2)Cc2ccc(CC(=O)O)cc2)cc(OC)c1C (stereo not given)
IC50 [3]: 460 nM

COc1cc([C@@H](O)[C@@H](CCCc2cccs2)Cn2ccc(CCC(=O)O)c2)cc(OC)c1C
inhibition [9]: inactive | half-life [10]: < 0.25 h | half-life [11]: 1.25 h | IC50 [3]: 45 nM | inhibition in vivo at 3 mg/kg [12]: 70%

COc1cc([C@@H](O)[C@@H](CC2Cc3ccccc3C2)Cn2ccc(CCC(=O)O)c2)cc(OC)c1C
Bmax ([13]; tested as the 3H-labelled form): 942 cpm | inhibition [16]: Active | Bmax [5]: 956 cpm | IC50 [17]: 0.16 nM | IC50 [18]: 0.19 nM | Bmax [6]: 974 cpm | Bmax ([14]; tested as the 3H-labelled form): 1030 cpm | inhibition in vivo at 3 mg/kg [19]: 47% | Bmax ([15]; tested as the 3H-labelled form): 1110 cpm | inhibition in vivo at 1 mg/kg [20]: 30% | Bmax [7]: 942 cpm | half-life [10]: 0.25 h | half-life [11]: 1.32 h | clearance [21]: 20.5 mL/min/kg | IC50 [3]: 86 nM | Bmax [8]: 973 cpm

COc1cc([C@@H](O)[C@@H](CCCc2ccccc2)Cn2cc(CC(=O)O)cn2)cc(OC)c1C
IC50 [3]: 30 nM

COc1cc([C@@H](O)[C@@H](CC2Cc3ccccc3C2)Cn2ccc(CC(=O)O)c2)cc(OC)c1C
inhibition [16]: Active | half-life [10]: 0.567 h | inhibition in vivo at 3 mg/kg [22]: 52% | half-life [11]: 1.08 h | clearance [21]: 19.2 mL/min/kg | IC50 [3]: 61 nM

COc1cc([C@@H](O)[C@@H](CCCc2ccsc2)Cn2ccc(CC(=O)O)c2)cc(OC)c1C
inhibition in vivo at 3 mg/kg [23]: 75% | inhibition in vivo at 3 mg/kg [9]: 23% | half-life [10]: < 0.25 h | half-life [11]: 1 h | clearance [21]: 16.4 mL/min/kg | IC50 [3]: 23 nM

COc1cc([C@@H](O)[C@@H](CCCc2ccccc2)Cn2ccc(CC(=O)O)c2)cc(OC)c1C
inhibition (INH) [24]: 33% | inhibition [23]: Active | inhibition in vivo at 3 mg/kg [9]: 33% | half-life [10]: < 0.25 h | half-life [11]: 0.817 h | clearance [21]: 50.1 mL/min/kg | IC50 [3]: 13 nM | ED50 [4]: 0.6 mg/kg
